“Also recorded” adds a separate entry of the source. Where two headings read alike, the source gives them in different places.
Key:
Recombinant CEEH1 [1] = details: natural substrates, ref Harris et al. (2008); cited from earlier work
Recombinant SPEH1 [2] = target: T1, Recombinant SPEH1 (Strongylocentrotus purpuratus, UniProt B2MWN2); assay: Hydrolysis of EETs and EpOMEs analyzed by LC-MS/MS, recombinant SPEH1; assay type: biochemical; details: natural substrates, adjusted for estimated purity
Recombinant CEEH1 [3] = details: read-out: Recombinant CEEH1 IC50; PHOME as substrate; ref Harris et al. (2008); cited from earlier work
Recombinant SPEH1 [4] = target: T1, Recombinant SPEH1; assay: Fluorescent IC50 assay with PHOME as substrate, recombinant SPEH1; assay type: biochemical
SPEH1 = assay: Phosphatase assay with AttoPhos, SPEH1; assay type: biochemical, Strongylocentrotus purpuratus; details: AttoPhos as substrate
SPEH2 [5] = assay: Phosphatase assay with AttoPhos, SPEH2; assay type: biochemical, Strongylocentrotus purpuratus; details: AttoPhos as substrate
Recombinant SPEH1 [6] = target: T1, Recombinant SPEH1; assay: Inhibition of recombinant SPEH1, [3H] t-DPPO as substrate; assay type: biochemical; details: read-out: Recombinant SPEH1 IC50
Recombinant CEEH1 [7] = details: ref Harris et al. (2008), cited from earlier work
Recombinant human sEH = details: ref Morisseau et al. (2000), cited from earlier work
SPEH2 [8] = assay: Radiometric epoxide hydrolase assay with t-DPPO, recombinant SPEH2; assay type: biochemical, Strongylocentrotus purpuratus; details: t-DPPO as substrate
In short: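 Recombinant enzyme with a C-terminal six-histidine tag, expressed in baculovirus-infected Trichoplusia ni High Five cells (0.1 MOI, 72 h at 28°C). […] The radiometric assay used tritium-labelled t-DPPO as substrate, with enzyme at 0.3 µg/mL, and was terminated at 10 min.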

Recombinant SPEH1 [9] = target: T1, Recombinant SPEH1; assay type: biochemical
[10] = t-DPPO as substrate, recombinant CEEH1
[11] = t-DPPO as substrate, recombinant human sEH
[12] = t-DPPO as substrate, recombinant SPEH1

In the case of CCCCC/C=C\C/C=C\CC1OC1C/C=C\CCCC(=O)O (stereo not drawn) [8,9-EET], the Specific activity (Recombinant CEEH1 [1]) is listed as 45.2 ± 1.00 nmol/min/mg and the Specific activity (Recombinant SPEH1 [2]) is listed as 33 ± 7.2 nmol/min/mg.

For CCCCCC=CCC1OC1CCCCCCCC(=O)O (stereo not drawn) [9,10-EpOME, 9,10-epoxy-12-octadecenoate], the Specific activity (Recombinant CEEH1 [1]) is listed as 137 ± 1.77 nmol/min/mg and the Specific activity (Recombinant SPEH1 [2]) is listed as 4800 ± 210 nmol/min/mg.

For CCCCC/C=C\C[C@H]1O[C@H]1C/C=C\C/C=C\CCCC(=O)O [11,12-EET], the Specific activity (Recombinant CEEH1 [1]) is given as 205 ± 15.3 nmol/min/mg and the Specific activity (Recombinant SPEH1 [2]) is given as 490 ± 140 nmol/min/mg.

For CCCCCC1OC1C/C=C\C/C=C\C/C=C\CCCC(=O)O (stereo not drawn) [14,15-EET], the Specific activity (Recombinant CEEH1 [1]) is given as 615 ± 10.8 nmol/min/mg and the Specific activity (Recombinant SPEH1 [2]) is given as 330 ± 64 nmol/min/mg.

For O=C(NC1CCCCC1)NC12CC3CC(CC(C3)C1)C2 [ACU, N-adamantyl-N′-cyclohexylurea], the IC50 (Recombinant CEEH1 [3]) is given as 2.5 ± 0.12 µM.

For O=C(O)CCCCCCCCCCCNC(=O)NC12CC3CC(CC(C3)C1)C2 [AUDA, 12-(3-adamantane-1-yl-ureido)-dodecanoic acid], the IC50 (Recombinant CEEH1 [3]) is listed as 0.027 ± 0.00029 µM and the IC50 (Recombinant SPEH1 [4]) is listed as 0.16 ± 0.013 µM.

For O=P(O)(O)Oc1ccc2nc(-c3nc4ccccc4s3)sc2c1 [AttoPhos], the “Phosphatase activity of SPEH1 with AttoPhos” value (SPEH1) was “did not display phosphatase activity” and the “Phosphatase activity of SPEH2 with AttoPhos” value (SPEH2 [5]) was “did not display phosphatase activity”.

For CCCCCCCCCCCCNC(=O)NC1CCCCC1 [CDU, N-cyclohexyl-N′-dodecylurea], the IC50 (Recombinant CEEH1 [3]) is given as 0.16 ± 0.023 µM.

For CCNC(=O)NC1CCCCC1 [CEU, N-cyclohexyl-N′-ethylurea], the IC50 (Recombinant CEEH1 [3]) is given as > 50 µM and the IC50 (Recombinant SPEH1 [6]) is given as > 50 µM.

For O=C(NC1CCCCC1)NC1CCCCC1 [DCU, N,N′-dicyclohexylurea], the IC50 (Recombinant CEEH1 [3]) is given as 41 µM.

For c1ccc(CC2OC2c2ccccc2)cc1 (stereo not drawn) [t-DPPO], the Km (Recombinant CEEH1 [7]; [10]) is listed as 160 ± 21 µM, the Specific activity (Recombinant CEEH1 [7]; [10]) is listed as 3000 ± 230 nmol/min/mg and the kcat (Recombinant CEEH1 [7]; [10]) is listed as 12 ± 0.5 s⁻¹. The kcat/Km ratio (Recombinant CEEH1 [7]; t-DPPO, nematode enzyme, unit not given) was 0.07, the Km (Recombinant human sEH; [11]) was 6.2 ± 0.6 µM and the Specific activity (Recombinant human sEH; [11]) was 4500 ± 200 nmol/min/mg. The kcat (Recombinant human sEH; [11]) was 4.3 ± 0.3 s⁻¹, the kcat/Km ratio (Recombinant human sEH; t-DPPO, human enzyme, unit not given) was 0.7 and the “EH activity of SPEH2 with t-DPPO” value (SPEH2 [8]) was “not active; also recorded: did not display activity”. For the same molecule, the Km (Recombinant SPEH1 [9]; [12]) was 35 ± 1.2 µM, the kcat (Recombinant SPEH1 [9]; [12]) was 44 ± 0.71 s⁻¹ and the Specific activity (Recombinant SPEH1 [9]; t-DPPO as substrate, recombinant SPEH1, adjusted for estimated purity) was 3100 ± 270 nmol/min/mg. The kcat/Km ratio (Recombinant SPEH1 [9]; t-DPPO, SPEH1, unit not given) was 1.3.

Reference: paper PMC2858585 (DNA and cell biology, 2008)
